# Experimental data pooled from the literature.
# Each line is one published result; the experiments were not run side by side.
# Cell line: UACC-62
# Observed: cell growth or viability
Compound,method,concentration,time,endpoint,result
COc1ccc(-c2ccc(-c3ccc(C(=N)N)nc3)s2)cc1,SRB,,,GI50,1.81 µM
COc1ccc(C(=O)/C=C/c2cccnc2)cc1S(N)(=O)=O,SRB,,48 h,GI50,12.9 µM
Cc1cc(C)n(C(=S)[S][Au][PH](CCCCCC[PH]([Au][S]C(=S)n2nc(C)cc2C)(c2ccccc2)c2ccccc2)(c2ccccc2)c2ccccc2)n1,,,,GI50,0.25 µM
COc1cccc(Oc2ccccc2NC(=O)CNC(=O)c2cccc3ccccc23)c1,SRB,,48 h,GI50,0.209 µM
O=C1NCCc2[nH]c(-c3ccncc3)cc21,,,,IC50,6.12 µM
COc1ccc(C(=O)/C=C/c2cccc3ccccc23)cc1S(N)(=O)=O,SRB,10 µM,,inhibition,158%
O=C1NC(=NCc2cccs2)S/C1=C\c1ccc2ncccc2c1,,,,IC50,> 10 µM
COc1cc(-c2ccc(-c3ccc(C(=N)N)nc3)s2)cc(OC)c1OC,SRB,,,GI50,1.73 µM
